According to ChEMBL document CHEMBL1122708, “Preparation and antibacterial activities of new 1,2,3-diazaborine derivatives and analogues” (1984):
Values after ≈ are worked out from the molar mass of the structure shown.

Key:
Escherichia coli [1] = assay: Minimum inhibitory concentration of compound against Escherichia coli delta 120; assay type: functional
Neisseria gonorrhoeae [2] = assay: Minimum inhibitory concentration of compound against Neisseria gonorrhoeae W2; assay type: functional
How it was run: (§1)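 Agar dilution on Kellogg agar, 10⁶ colony forming units, incubated 20 h at 36 °C in 5% CO₂; MIC is the lowest concentration giving no visible growth.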

Salmonella typhimurium = assay: Minimum inhibitory concentration of compound against Salmonella Typhimurium delta 119; assay type: functional, Salmonella enterica subsp. enterica serovar Typhimurium; conditions: Salmonella enterica
Klebsiella pneumoniae = assay: Minimum inhibitory concentration of compound against Klebsiella pneumoniae delta 217; assay type: functional
Proteus mirabilis = assay: Minimum inhibitory concentration against Proteus mirabilis delta 89; assay type: functional
Escherichia coli [3] = assay: Antibacterial activity againist Escherichia coli 120 infected NMRI mice after peroral administration; assay type: functional; conditions: po
How it was run: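 ED50 in NMRI mice infected intraperitoneally with E. coli 120; compound given orally immediately and 5 h after infection.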

Klebsiella aerogenes = assay: Minimum inhibitory concentration of compound against Enterobacter aerogenes delta 220; assay type: functional
Neisseria gonorrhoeae [4] = assay: Minimum inhibitory concentration of compound against Neisseria gonorrhoeae AS 7720; assay type: functional; how it was run: as §1

SMILES | MIC (Escherichia coli [1]) | MIC (Neisseria gonorrhoeae [2]) | MIC (Salmonella typhimurium) | MIC (Klebsiella pneumoniae) | MIC (Proteus mirabilis) | MIC (Klebsiella aerogenes) | MIC (Neisseria gonorrhoeae [4]) | ED50 (Escherichia coli [3])
Cc1ccc2c(c1)C=NN(S(=O)(=O)c1ccc(N)cc1Cl)B2O | 10 µg/mL (≈ 28.6 µM) | 1 µg/mL (≈ 2.86 µM) | 3.12 µg/mL (≈ 8.92 µM) | 0.78 µg/mL (≈ 2.23 µM) | 0.39 µg/mL (≈ 1.12 µM) | 10 µg/mL (≈ 28.6 µM) | 1 µg/mL (≈ 2.86 µM) | 14 mg/kg
CCCS(=O)(=O)N1N=Cc2c(ccn2C)B1O | > 50 µg/mL | > 8 µg/mL | > 50 µg/mL | 25 µg/mL (≈ 98 µM) | > 50 µg/mL | > 50 µg/mL | > 8 µg/mL | > 300 mg/kg
CCc1cc2c(s1)C=NN(S(=O)(=O)c1ccccc1Cl)B2O | 3.12 µg/mL (≈ 8.8 µM) | 1 µg/mL (≈ 2.82 µM) | 0.78 µg/mL (≈ 2.2 µM) | 0.31 µg/mL (≈ 0.874 µM) | 0.39 µg/mL (≈ 1.1 µM) | 12.5 µg/mL (≈ 35.2 µM) | 0.5 µg/mL (≈ 1.41 µM) | 49 mg/kg
O=S(=O)(c1ccccc1Cl)N1N=Cc2cc(Br)sc2B1O | > 50 µg/mL | > 8 µg/mL | > 50 µg/mL | > 50 µg/mL | > 50 µg/mL | > 50 µg/mL | > 8 µg/mL | > 300 mg/kg
Cc1ccc(S(=O)(=O)N2N=Cc3sc(Br)cc3B2O)c(Cl)c1 | 50 µg/mL (≈ 119 µM) | 1 µg/mL (≈ 2.38 µM) | 12.5 µg/mL (≈ 29.8 µM) | 6.25 µg/mL (≈ 14.9 µM) | 3.12 µg/mL (≈ 7.44 µM) | 50 µg/mL (≈ 119 µM) | 0.25 µg/mL (≈ 0.596 µM) | 39 mg/kg
Cc1ccccc1S(=O)(=O)N1N=Cc2sc(Br)cc2B1O | 25 µg/mL (≈ 64.9 µM) | 0.5 µg/mL (≈ 1.3 µM) | 6.25 µg/mL (≈ 16.2 µM) | 3.12 µg/mL (≈ 8.1 µM) | 1.56 µg/mL (≈ 4.05 µM) | 50 µg/mL (≈ 130 µM) | 0.5 µg/mL (≈ 1.3 µM) | 57 mg/kg
Cc1ccc(S(=O)(=O)N2N=Cc3cc(Br)sc3B2O)cc1 | > 50 µg/mL | > 8 µg/mL | > 50 µg/mL | > 50 µg/mL | 25 µg/mL (≈ 64.9 µM) | > 50 µg/mL | > 8 µg/mL | > 300 mg/kg
Cc1ccc(S(=O)(=O)N2N=Cc3cc4c(cc3B2O)C=NN(S(=O)(=O)c2ccc(C)cc2)B4O)cc1 | > 50 µg/mL | > 8 µg/mL | > 50 µg/mL | > 50 µg/mL | 50 µg/mL (≈ 95.8 µM) | > 50 µg/mL | > 8 µg/mL | > 300 mg/kg
CC(C)CS(=O)(=O)N1N=Cc2sc(Br)cc2B1O | 12.5 µg/mL (≈ 35.6 µM) | 2 µg/mL (≈ 5.7 µM) | 1.56 µg/mL (≈ 4.44 µM) | 1.56 µg/mL (≈ 4.44 µM) | 6.25 µg/mL (≈ 17.8 µM) | 12.5 µg/mL (≈ 35.6 µM) | 2 µg/mL (≈ 5.7 µM) | 73 mg/kg

Now from value to molecule, other results behind:

MIC (Escherichia coli [1]) | MIC (Neisseria gonorrhoeae [2]) | MIC (Salmonella typhimurium) | MIC (Klebsiella pneumoniae) | MIC (Proteus mirabilis) | MIC (Klebsiella aerogenes) | MIC (Neisseria gonorrhoeae [4]) | SMILES | ED50 (Escherichia coli [3])
10 µg/mL (≈ 26.3 µM) | 2 µg/mL (≈ 5.26 µM) | 3.12 µg/mL (≈ 8.21 µM) | 1.56 µg/mL (≈ 4.1 µM) | 0.78 µg/mL (≈ 2.05 µM) | 25 µg/mL (≈ 65.8 µM) | 1 µg/mL (≈ 2.63 µM) | Nc1ccc(S(=O)(=O)N2N=Cc3cc(Br)ccc3B2O)cc1 | 16 mg/kg
50 µg/mL (≈ 141 µM) | 1 µg/mL (≈ 2.82 µM) | 12.5 µg/mL (≈ 35.2 µM) | 1.56 µg/mL (≈ 4.4 µM) | 1.56 µg/mL (≈ 4.4 µM) | 50 µg/mL (≈ 141 µM) | 0.5 µg/mL (≈ 1.41 µM) | Cc1ccc(S(=O)(=O)N2N=Cc3sc(C)cc3B2O)c(Cl)c1 | 32 mg/kg
50 µg/mL (≈ 110 µM) | 2 µg/mL (≈ 4.38 µM) | 12.5 µg/mL (≈ 27.4 µM) | 3.12 µg/mL (≈ 6.83 µM) | 1.56 µg/mL (≈ 3.42 µM) | 50 µg/mL (≈ 110 µM) | 1 µg/mL (≈ 2.19 µM) | CC(=O)Nc1ccc(S(=O)(=O)N2N=Cc3cc(Br)ccc3B2O)c(Cl)c1 | 83 mg/kg
> 50 µg/mL | > 8 µg/mL | 12.5 µg/mL (≈ 37.4 µM) | 12.5 µg/mL (≈ 37.4 µM) | 25 µg/mL (≈ 74.7 µM) | > 50 µg/mL | 1 µg/mL (≈ 2.99 µM) | Cc1ccc(S(=O)(=O)N2N=Cc3ccc(Cl)cc3B2O)cc1 | ~50 mg/kg
> 50 µg/mL | 2 µg/mL (≈ 4.84 µM) | > 50 µg/mL | 25 µg/mL (≈ 60.5 µM) | 2.5 µg/mL (≈ 6.05 µM) | > 50 µg/mL | 1 µg/mL (≈ 2.42 µM) | Cc1cc(C)c(S(=O)(=O)N2N=Cc3sc(Br)cc3B2O)c(C)c1 | > 600 mg/kg
2.5 µg/mL (≈ 8.74 µM) | 0.5 µg/mL (≈ 1.75 µM) | 0.31 µg/mL (≈ 1.08 µM) | 0.31 µg/mL (≈ 1.08 µM) | 1.25 µg/mL (≈ 4.37 µM) | 5 µg/mL (≈ 17.5 µM) | 0.5 µg/mL (≈ 1.75 µM) | CCCS(=O)(=O)N1N=Cc2cc(CC)sc2B1O | 4 mg/kg
25 µg/mL (≈ 74.7 µM) | 2 µg/mL (≈ 5.98 µM) | 3.12 µg/mL (≈ 9.32 µM) | 6.25 µg/mL (≈ 18.7 µM) | 3.12 µg/mL (≈ 9.32 µM) | > 50 µg/mL | 1 µg/mL (≈ 2.99 µM) | Cc1ccc(S(=O)(=O)N2N=Cc3cc(Cl)ccc3B2O)cc1 | ~20 mg/kg
